Series [1] has as its target T1, Protein deacetylase HDAC6 (Homo sapiens) (UniProt Q9UBN7).
T1 sequence (whole entry): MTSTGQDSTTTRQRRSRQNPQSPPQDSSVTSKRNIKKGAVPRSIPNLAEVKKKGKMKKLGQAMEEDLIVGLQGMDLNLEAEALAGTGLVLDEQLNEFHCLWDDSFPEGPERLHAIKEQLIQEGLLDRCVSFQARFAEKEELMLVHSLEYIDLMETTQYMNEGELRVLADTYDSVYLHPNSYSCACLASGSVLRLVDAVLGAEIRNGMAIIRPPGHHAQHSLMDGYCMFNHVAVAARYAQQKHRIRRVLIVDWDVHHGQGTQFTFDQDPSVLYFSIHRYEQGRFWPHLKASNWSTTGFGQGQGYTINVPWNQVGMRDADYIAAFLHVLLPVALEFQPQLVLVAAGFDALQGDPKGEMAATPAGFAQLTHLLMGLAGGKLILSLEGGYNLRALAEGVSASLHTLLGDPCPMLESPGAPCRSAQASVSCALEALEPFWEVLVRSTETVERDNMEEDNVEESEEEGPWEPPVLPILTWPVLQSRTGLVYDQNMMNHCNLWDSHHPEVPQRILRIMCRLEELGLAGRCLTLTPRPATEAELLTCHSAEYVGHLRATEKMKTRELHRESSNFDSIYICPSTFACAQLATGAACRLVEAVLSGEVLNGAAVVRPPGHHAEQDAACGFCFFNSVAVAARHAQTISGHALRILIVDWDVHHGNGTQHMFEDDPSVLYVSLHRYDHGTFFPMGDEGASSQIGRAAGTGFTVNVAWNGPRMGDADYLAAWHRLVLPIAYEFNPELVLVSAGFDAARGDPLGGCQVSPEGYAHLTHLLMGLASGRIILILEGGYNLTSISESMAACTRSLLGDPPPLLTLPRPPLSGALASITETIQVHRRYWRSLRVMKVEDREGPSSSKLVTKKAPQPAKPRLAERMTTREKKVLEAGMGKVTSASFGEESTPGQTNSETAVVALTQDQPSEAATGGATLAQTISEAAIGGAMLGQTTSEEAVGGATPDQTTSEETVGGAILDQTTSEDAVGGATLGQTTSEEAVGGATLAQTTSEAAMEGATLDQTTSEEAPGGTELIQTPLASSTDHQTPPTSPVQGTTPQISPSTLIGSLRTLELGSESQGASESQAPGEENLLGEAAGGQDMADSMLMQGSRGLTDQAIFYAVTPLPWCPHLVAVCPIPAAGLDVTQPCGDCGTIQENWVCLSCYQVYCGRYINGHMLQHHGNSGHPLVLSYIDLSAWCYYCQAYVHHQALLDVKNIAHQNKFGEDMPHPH
Nature of the series: Inhibition of HDAC6 in human SH-SY5Y cells transfected with pCAX FLAG APP and pRK5-EGFP-Tau P301L plasmids assessed as reduction in formed Tau P301L mutant aggregates level at 1 uM after 24 hrs by Western blot analysis. The series is classed as cell-based. The essentials:
(§1)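 Cotransfected SH-SY5Y cells (1 × 10^7) treated 24 h at 1 µM, lysed in sucrose/HEPES pH 7.2 buffer; 190,000 g supernatant = cytosol. Pellet treated with 5 µM nocodazole, re-spun; residual pellet extracted with sodium carbonate pH 11.5 and washed in 1% SDS to give aggregate fraction. Equal protein by SDS-PAGE immunoblot.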
In general terms: In western blotting, separated proteins are transferred to a membrane and probed.

The target in series [2] is T1, Protein deacetylase HDAC6 (Homo sapiens). In words: Inhibition of HDAC6 in human SH-SY5Y cells transfected with pCAX FLAG APP and pRK5-EGFP-Tau P301L plasmids assessed as reduction in Tau P301L mutant level in cytosol at 1 uM after 24 hrs by Western blot analysis. The series is classed as cell-based. Summed up: as §1
The target of series [3] is T2, Protein deacetylase HDAC6 (Mus musculus) (UniProt Q9Z2V5).
T2 sequence (whole entry): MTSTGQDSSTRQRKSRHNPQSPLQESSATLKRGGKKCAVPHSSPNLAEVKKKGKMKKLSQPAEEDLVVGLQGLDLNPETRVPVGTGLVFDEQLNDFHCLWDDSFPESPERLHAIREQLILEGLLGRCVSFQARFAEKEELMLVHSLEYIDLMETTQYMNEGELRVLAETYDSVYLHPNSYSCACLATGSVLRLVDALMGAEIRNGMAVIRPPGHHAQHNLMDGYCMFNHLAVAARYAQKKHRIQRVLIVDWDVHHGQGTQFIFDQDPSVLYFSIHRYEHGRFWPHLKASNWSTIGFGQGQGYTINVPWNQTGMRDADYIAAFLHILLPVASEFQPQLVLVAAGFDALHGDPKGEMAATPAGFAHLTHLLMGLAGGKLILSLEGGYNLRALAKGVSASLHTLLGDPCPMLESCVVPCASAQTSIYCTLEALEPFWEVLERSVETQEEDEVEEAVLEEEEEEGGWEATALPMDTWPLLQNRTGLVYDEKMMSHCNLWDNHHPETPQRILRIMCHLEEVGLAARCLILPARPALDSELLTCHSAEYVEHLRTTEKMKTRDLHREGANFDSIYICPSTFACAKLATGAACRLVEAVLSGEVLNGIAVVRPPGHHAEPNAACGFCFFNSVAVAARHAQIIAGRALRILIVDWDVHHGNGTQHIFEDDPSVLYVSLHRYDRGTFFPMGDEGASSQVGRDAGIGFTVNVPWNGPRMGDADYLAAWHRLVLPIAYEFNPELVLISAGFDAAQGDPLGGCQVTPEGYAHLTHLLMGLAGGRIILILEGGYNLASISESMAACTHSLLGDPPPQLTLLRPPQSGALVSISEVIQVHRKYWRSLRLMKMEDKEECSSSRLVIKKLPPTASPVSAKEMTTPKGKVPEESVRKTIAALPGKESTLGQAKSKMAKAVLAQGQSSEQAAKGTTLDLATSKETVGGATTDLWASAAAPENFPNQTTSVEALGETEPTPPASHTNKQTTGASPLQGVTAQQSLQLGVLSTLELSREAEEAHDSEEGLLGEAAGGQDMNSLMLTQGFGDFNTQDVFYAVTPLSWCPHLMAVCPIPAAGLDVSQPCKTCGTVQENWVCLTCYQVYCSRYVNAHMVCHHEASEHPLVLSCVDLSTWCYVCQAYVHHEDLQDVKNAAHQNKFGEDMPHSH
In words: Inhibition of HDAC6 in mouse Neuro-2a cells transfected with pCAX FLAG APP and pRK5-EGFP-Tau P301L plasmids assessed as increase in HSP90 acetylation at 1 uM after 24 hrs by coimmunoprecipitation analysis. The series is classed as cell-based. The essentials:
(§2)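 SH-SY5Y and Neuro-2a cells cotransfected 24 h with APP695/Tau P301L plasmids, treated 24 h at 1 µM (ACY-1215 reference). 30 µg lysate immunoprecipitated overnight at 4 °C with anti-HDAC6 or anti-acetyl-lysine antibodies plus protein A/G beads, run on 8% SDS-PAGE, probed for Hsp90; Hsp70 by immunoblot. Three independent experiments.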

Series [4] has as its target T2, Protein deacetylase HDAC6 (Mus musculus). In words: Inhibition of HDAC6 binding to HSP90 in mouse Neuro-2a cells transfected with pCAX FLAG APP and pRK5-EGFP-Tau P301L plasmids at 1 uM after 24 hrs by coimmunoprecipitation analysis. The series is classed as cell-based. Summed up:
as §2

The nature of series [5]: Plasma concentration in Sprague-Dawley rat at 50 mg/kg, po after 1 hr by HPLC-MS/MS analysis. It is filed as ADME, organism-based.

Active and inactive are the calls of the source. The rule behind the calls is not given here.

Consider `COc1ccc(C(=O)c2ccc3c(ccn3Cc3ccc(C(=O)NO)cc3)c2)cc1`, for which the inhibition entry in series [1], in series [2], in series [3] and in series [4] was “Active” throughout. This compound also had a concentration at 1 h in series [5] of 8.5 ng/mL.
